According to ChEMBL document CHEMBL4229433, “The synthesis and evaluation of phenoxyacylhydroxamic acids as potential agents for Helicobacter pylori infections” (Bioorg Med Chem, 2018):

Key:
[1] = target: T1, Urease subunit alpha/Urease subunit beta (Helicobacter pylori (strain ATCC 700392 / 26695) (Campylobacterpylori), UniProt P69996); experiment: Inhibition of Helicobacter pylori ATCC 43504 urease assessed as reduction in ammonia production using urea as substrate preincubated for 1.5 hrs under cell free condition by indophenol method; assay type: protein-complex assay, Helicobacter pylori NCTC 11637 = CCUG 17874 = ATCC 43504
Outline: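 Crude urease from H. pylori ATCC 43504 grown 24 h at 37 °C, micro-aerobic, in Brucella broth with 10% sheep blood. Cells were PBS-washed, frozen at −80 °C, sonicated with protease inhibitors, centrifuged, desalted on G-25 and kept in 50% glycerol at 4 °C. Enzyme (10U) was preincubated with compound 1.5 h at room temperature. Ammonia was read by the indophenol method.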

[2] = target: T2, Urease subunit alpha/Urease subunit beta (Helicobacter pylori (strain ATCC 700392 / 26695) (Campylobacterpylori)) (UniProt P69996+P14916); experiment: (§1) Inhibition of urease in Helicobacter pylori ATCC 43504 assessed as reduction in ammonia production using urea as substrate preincubated for 1.5 hrs by indophenol method; assay type: protein-complex assay; conditions: Helicobacter pylori NCTC 11637 = CCUG 17874 = ATCC 43504
Outline: (§2)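 Crude urease from sonicated H. pylori cells (grown 24 h, 37 °C, microaerobic, Brucella broth + 10% sheep blood), PBS-washed, frozen at –80 °C, desalted on Sephadex G-25, stored in 50% glycerol at 4 °C; 10U enzyme preincubated with compound 1.5 h at room temperature; ammonia measured by Weatherburn indophenol method.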

[3] = target: T1, Urease subunit alpha/Urease subunit beta; experiment: as §1; assay type: protein-complex assay, Helicobacter pylori NCTC 11637 = CCUG 17874 = ATCC 43504; outline: as §2
[4] = target: T2, Urease subunit alpha/Urease subunit beta (Helicobacter pylori (strain ATCC 700392 / 26695) (Campylobacterpylori)); experiment: Ratio of IC50 for inhibition of urease in Helicobacter pylori ATCC 43504 intact cells to IC50 for inhibition of Helicobacter pylori ATCC 43504 urease under cell free condition; conditions: Helicobacter pylori NCTC 11637 = CCUG 17874 = ATCC 43504
[5] = target: T2, Urease subunit alpha/Urease subunit beta (Helicobacter pylori (strain ATCC 700392 / 26695) (Campylobacterpylori)); experiment: Potency index, ratio of acetohydroxamic acid IC50 to compound IC50 for inhibition of Helicobacter pylori ATCC 43504 urease; assay type: protein-complex assay; conditions: Helicobacter pylori NCTC 11637 = CCUG 17874 = ATCC 43504
[6] = target: T2, Urease subunit alpha/Urease subunit beta (Helicobacter pylori (strain ATCC 700392 / 26695) (Campylobacterpylori)); experiment: Potency index, ratio of acetohydroxamic acid IC50 to compound IC50 for inhibition of urease in Helicobacter pylori ATCC 43504; assay type: protein-complex assay; conditions: Helicobacter pylori NCTC 11637 = CCUG 17874 = ATCC 43504
[7] = target: T1, Urease subunit alpha/Urease subunit beta; experiment: Mixed-type inhibition of Helicobacter pylori ATCC 43504 urease assessed as enzyme-substrate-inhibitor complex using urea as substrate preincubated for 1.5 hrs; assay type: protein-complex assay, Helicobacter pylori NCTC 11637 = CCUG 17874 = ATCC 43504
Outline: (§3)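 Ammonia production rate measured by the indophenol method over a urea concentration gradient at each fixed inhibitor concentration. Inhibition type was assigned by nonlinear fitting to the general kinetic equation. Ki and Ki' were taken as the X-axis intercepts of linear fits of the fitted parameters against inhibitor concentration.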

[8] = target: T1, Urease subunit alpha/Urease subunit beta; experiment: Mixed-type inhibition of Helicobacter pylori ATCC 43504 urease assessed as enzyme-inhibitor complex using urea as substrate preincubated for 1.5 hrs; assay type: protein-complex assay, Helicobacter pylori NCTC 11637 = CCUG 17874 = ATCC 43504; outline: as §3

T2 sequence (P14916 whole entry, looked up): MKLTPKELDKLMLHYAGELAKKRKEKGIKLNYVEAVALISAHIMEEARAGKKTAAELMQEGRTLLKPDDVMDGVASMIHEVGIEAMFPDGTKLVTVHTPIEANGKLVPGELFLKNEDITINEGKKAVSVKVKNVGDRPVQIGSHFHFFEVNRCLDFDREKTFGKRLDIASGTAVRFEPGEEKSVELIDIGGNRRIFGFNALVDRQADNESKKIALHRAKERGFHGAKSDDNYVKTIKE
T2 sequence (P69996 whole entry, looked up): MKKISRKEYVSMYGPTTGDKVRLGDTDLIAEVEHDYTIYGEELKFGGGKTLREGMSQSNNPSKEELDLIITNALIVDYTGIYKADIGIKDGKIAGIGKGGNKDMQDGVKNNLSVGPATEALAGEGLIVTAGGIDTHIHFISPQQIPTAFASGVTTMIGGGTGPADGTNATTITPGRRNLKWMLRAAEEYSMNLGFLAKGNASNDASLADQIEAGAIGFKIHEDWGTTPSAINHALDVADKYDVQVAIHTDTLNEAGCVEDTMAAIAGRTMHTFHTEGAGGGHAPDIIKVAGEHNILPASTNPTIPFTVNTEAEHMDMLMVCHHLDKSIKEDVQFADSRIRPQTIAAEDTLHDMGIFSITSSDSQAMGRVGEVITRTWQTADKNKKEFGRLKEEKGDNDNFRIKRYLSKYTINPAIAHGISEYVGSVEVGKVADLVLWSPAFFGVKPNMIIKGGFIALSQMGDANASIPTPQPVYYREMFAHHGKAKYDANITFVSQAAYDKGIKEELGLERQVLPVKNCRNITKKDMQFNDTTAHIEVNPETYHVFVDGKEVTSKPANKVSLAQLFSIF
T1 sequence (P69996 whole entry): as the sequence (P69996 whole entry, looked up) above
T1 sequence (P14916 whole entry, further chain): as the sequence (P14916 whole entry, looked up) above

Structure (SMILES)	IC50 [1] [µM]	also measured
O=C(CCOc1cccc(Cl)c1)NO	1.23	
Cc1cc(C)cc(OCCC(=O)NO)c1	10.4	
O=C(COc1c(Cl)cccc1Cl)NO	353	
O=C(COc1ccccc1)NO	131	
COc1ccc(OCC(=O)NO)cc1	49.5	
O=C(COc1ccc(F)cc1)NO	18.9	
O=C(CCOc1cc(Cl)ccc1Cl)NO	13.1	
O=C(CCOc1ccccc1)NO	4.18	
O=C(CCOc1cccc(F)c1)NO	2.05	
O=C(COc1cc(Cl)ccc1Cl)NO	9.02	
Cc1ccc(OCCC(=O)NO)cc1	1.38	
O=C(COc1ccc([N+](=O)[O-])cc1)NO	62.1	
O=C(COc1cccc(F)c1)NO	27	
COc1ccc(OCCC(=O)NO)cc1	8.35	
O=C(COc1cc(Cl)cc(Cl)c1)NO	3.22	
O=C(CCOc1ccc(F)cc1)NO	1.13	
Cc1cccc(OCC(=O)NO)c1	85.1	
O=C(COc1ccccc1[N+](=O)[O-])NO	144	
O=C(COc1ccc(Cl)c(Cl)c1)NO	0.52	inhibition [2]: Dose-dependent effect; IC50 [3]: 12.8 µM; Ratio IC50 [4]: 14 to 24

Structure (SMILES)	IC50 [1] [µM]	also measured
Cc1ccccc1OCC(=O)NO	154	
O=C(COc1cc(F)cc(F)c1)NO	205	
O=C(COc1cccc(Cl)c1Cl)NO	179	
O=C(COc1ccc(Cl)cc1Cl)NO	0.83	inhibition [2]: Dose-dependent effect; IC50 [3]: 21.4 µM; Ratio IC50 [4]: 14 to 24
Cc1ccc(OCC(=O)NO)cc1	57.1	
O=C(COc1ccc(Cl)cc1)NO	1.26	
Cc1cccc(OCCC(=O)NO)c1	3.38	
O=C(COc1cccc([N+](=O)[O-])c1)NO	94.7	
O=C(COc1ccccc1Cl)NO	78.5	
O=C(COc1ccc(Br)cc1)NO	5.35	
O=C(CCOc1ccc(Br)cc1)NO	0.86	inhibition [2]: Dose-dependent effect; IC50 [3]: 16.3 µM; Ratio IC50 [4]: 14 to 24
O=C(CCOc1ccc(Cl)c(Cl)c1)NO	0.061	inhibition [2]: Dose-dependent effect; IC50 [3]: 0.89 µM; Ratio IC50 [5]: > 450; Ratio IC50 [6]: > 120; Ratio IC50 [4]: 14 to 24
O=C(COc1ccccc1F)NO	121	
Cc1ccccc1OCCC(=O)NO	6.74	
O=C(CCOc1cc(F)cc(F)c1)NO	5.09	
Cc1cc(C)cc(OCC(=O)NO)c1	41.9	
O=C(COc1cccc(Cl)c1)NO	10.4	
O=C(CCOc1ccc(Cl)cc1)NO	0.44	Ki [7]: 0.054 µM; inhibition [2]: Dose-dependent effect; IC50 [3]: 8.2 µM; Ratio IC50 [4]: 14 to 24; Ki [8]: 0.043 µM
